According to ChEMBL document CHEMBL2169747, “Synthesis and biological properties of highly sequence-specific-alkylating N-methylpyrrole-N-methylimidazole polyamide conjugates” (J Med Chem, 2012):
The source made the active and inactive calls. The rule behind the calls is not given here.

Tests used:
DU-145 = test: Antitumor activity against human DU145 cells xenografted in BALB/c-nu/nu mouse assessed as effect on tumor growth at 1.6 mg/kg, iv administered as liposomal conjugate for 14 days; type: functional, organism-based; set-up: dose 1.6 mg/kg
Summary of the method: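 Male BALB/c-nu/nu mice (5 weeks, 15−22 g) with subcutaneous right-subaxillary A549 or DU145 xenografts (3 × 10^6 cells/mouse), grouped by tumor size. Liposomes were made from a lipid film hydrated in water and bath-sonicated 2 h, giving 330 μg/mL conjugate in 17 mM lipid. A single 125 μL intravenous dose (41 μg/mouse) was given on day 0. Tumor size and weight were read every other day for 14 days. n = 5 or 6.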

A549 [1] = test: Downregulation of DPYD gene expression in human A549 cells at 26 nM after 12 hrs by microarray analysis relative to control; type: functional
Summary of the method: (§1)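 A549 cells, 4 × 10^5 per 60 mm dish, were exposed to conjugate for 12 h in medium with 0.1% DMSO; vehicle control was 0.1% DMSO. Whole human genome (~25 000 genes) expression was profiled by microarray and expression compared with the control.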

A549 [2] = test: Downregulation of RABGAP1L gene expression in human A549 cells at 26 nM after 12 hrs by microarray analysis relative to control; type: functional
Summary of the method: (§2)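 A549 cells (RPMI-1640, 10% heat-inactivated FBS, penicillin/streptomycin, 37 °C, 5% CO2) seeded at 4 × 10^5 per 60 mm dish. Exposed 12 h to conjugate at 21, 26, 34 or 100 nM in medium with 0.1% DMSO, against 0.1% DMSO control. Whole-genome (~25 000 genes) expression profiled by microarray.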

A549 [3] = test: Downregulation of PTPRK gene expression in human A549 cells at 26 nM after 12 hrs by microarray analysis relative to control; type: functional; summary of the method: as §2
A549 [4] = test: Downregulation of ADH1A gene expression in human A549 cells at 26 nM after 12 hrs by microarray analysis relative to control; type: functional; summary of the method: as §1
A549 [5] = test: Downregulation of Q5WOV6 gene expression in human A549 cells at 26 nM after 12 hrs by microarray analysis relative to control; type: functional; summary of the method: as §2
A549 [6] = test: Downregulation of HS2ST1 gene expression in human A549 cells at 26 nM after 12 hrs by microarray analysis relative to control; type: functional; summary of the method: as §1
A549 [7] = test: Downregulation of MYCBP2 gene expression in human A549 cells at 26 nM after 12 hrs by microarray analysis relative to control; type: functional; summary of the method: as §1
A549 [8] = test: Downregulation of NBEA gene expression in human A549 cells at 26 nM after 12 hrs by microarray analysis relative to control; type: functional; summary of the method: as §1
A549 [9] = test: Downregulation of SEMA3E gene expression in human A549 cells at 26 nM after 12 hrs by microarray analysis relative to control; type: functional; summary of the method: as §2
A549 [10] = test: Downregulation of Q9Y6Z5 gene expression in human A549 cells at 26 nM after 12 hrs by microarray analysis relative to control; type: functional; summary of the method: as §2
A549 [11] = test: Upregulation of SPESP1 gene expression in human A549 cells at 26 nM after 12 hrs by microarray analysis relative to control; type: functional
Summary of the method: (§3)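 4 ×10^5 A549 cells seeded per 60 mm dish and treated 12 h with conjugate (21, 26, 34 or 100 nM) in medium; control medium contained 0.1% DMSO, with conjugates added as 0.1% DMSO solutions. Whole human genome (~25 000 genes) expression profiled by microarray against the DMSO control. A549 culture: RPMI-1640 with 10% heat-inactivated FBS, penicillin/streptomycin, 37 °C, 5% CO2.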

A549 [12] = test: Upregulation of BBC3 gene expression in human A549 cells at 26 nM after 12 hrs by microarray analysis relative to control; type: functional; summary of the method: as §2
A549 [13] = test: Upregulation of MDM2 gene expression in human A549 cells at 26 nM after 12 hrs by microarray analysis relative to control; type: functional; summary of the method: as §3
A549 [14] = test: Upregulation of GADD45A gene expression in human A549 cells at 26 nM after 12 hrs by microarray analysis relative to control; type: functional; summary of the method: as §3
A549 [15] = test: Upregulation of RRAD gene expression in human A549 cells at 26 nM after 12 hrs by microarray analysis relative to control; type: functional; summary of the method: as §3
A549 [16] = test: Upregulation of GDF15 gene expression in human A549 cells at 26 nM after 12 hrs by microarray analysis relative to control; type: functional; summary of the method: as §3
Mus musculus = test: Toxicity in BALB/c nu/nu mouse at 0.50 mg/kg, ip for 14 days; type: organism-based; set-up: dose 0.5 mg/kg, route intraperitoneal; settings: in vivo, 0.5 mg/kg, 336 h
Summary of the method: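 Pre-test in male BALB/c-nu/nu mice without xenografts. Naked conjugate was dissolved in 100% DMSO and given ip at 0.50 mg/kg (12.5 μg/mouse). Liposomal conjugate (0.33 mg/mL in 17 mM lipid, hydrated with water and sonicated) was given iv at 1.6 mg/kg (41 μg/mouse), 125 μL single dose.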

A549 [17] = test: Downregulation of DPYD gene expression in human A549 cells at 34 nM after 12 hrs by microarray analysis relative to control; type: functional; summary of the method: as §1
A549 [18] = test: Downregulation of PTPRK gene expression in human A549 cells at 34 nM after 12 hrs by microarray analysis relative to control; type: functional; summary of the method: as §2
A549 [19] = test: Downregulation of Q8NBA2 gene expression in human A549 cells at 34 nM after 12 hrs by microarray analysis relative to control; type: functional; summary of the method: as §2
A549 [20] = test: Downregulation of LAMA2 gene expression in human A549 cells at 34 nM after 12 hrs by microarray analysis relative to control; type: functional; summary of the method: as §1
A549 [21] = test: Downregulation of ACTG gene expression in human A549 cells at 34 nM after 12 hrs by microarray analysis relative to control; type: functional; summary of the method: as §1
A549 [22] = test: Downregulation of SIPA1L1 gene expression in human A549 cells at 34 nM after 12 hrs by microarray analysis relative to control; type: functional; summary of the method: as §2
A549 [23] = test: Downregulation of NP_001027.2 gene expression in human A549 cells at 34 nM after 12 hrs by microarray analysis relative to control; type: functional; summary of the method: as §1
A549 [24] = test: Downregulation of OR1C1 gene expression in human A549 cells at 34 nM after 12 hrs by microarray analysis relative to control; type: functional; summary of the method: as §2
A549 [25] = test: Downregulation of HIST1H2AC gene expression in human A549 cells at 34 nM after 12 hrs by microarray analysis relative to control; type: functional; summary of the method: as §1
A549 [26] = test: Upregulation of MDM2 gene expression in human A549 cells at 34 nM after 12 hrs by microarray analysis relative to control; type: functional; summary of the method: as §3
A549 [27] = test: Upregulation of BBC3 gene expression in human A549 cells at 34 nM after 12 hrs by microarray analysis relative to control; type: functional; summary of the method: as §2
A549 [28] = test: Upregulation of HES2 gene expression in human A549 cells at 34 nM after 12 hrs by microarray analysis relative to control; type: functional; summary of the method: as §3
A549 [29] = test: Upregulation of KRTHA4 gene expression in human A549 cells at 34 nM after 12 hrs by microarray analysis relative to control; type: functional; summary of the method: as §3
A549 [30] = test: Upregulation of GADD45A gene expression in human A549 cells at 34 nM after 12 hrs by microarray analysis relative to control; type: functional; summary of the method: as §3
A549 [31] = test: Upregulation of U124 gene expression in human A549 cells at 34 nM after 12 hrs by microarray analysis relative to control; type: functional; summary of the method: as §3

`CC(=O)Nc1cn(C)c(C(=O)Nc2cc(C(=O)Nc3cc(C(=O)NCCC(=O)Nc4cc(C(=O)NCCCC(=O)Nc5cc(C(=O)NCCC(=O)Nc6cn(C)c(C(=O)Nc7ccc8[nH]c(C(=O)N9CC(CCl)c%10c9cc(O)c9ccccc%109)cc8c7)n6)n(C)c5)n(C)c4)n(C)c3)n(C)c2)n1` (racemic) was tested, and the Activity (DU-145) was “Active”, the “fold change (FC)” value (A549 [1]) was 0.115 and the “fold change (FC)” value (A549 [2]) was 0.155. The “fold change (FC)” value (A549 [3]) was 0.257, the “fold change (FC)” value (A549 [4]) was 0.317 and the “fold change (FC)” value (A549 [5]) was 0.324. For the same molecule, the “fold change (FC)” value (A549 [6]) was 0.329, the “fold change (FC)” value (A549 [7]) was 0.338 and the “fold change (FC)” value (A549 [8]) was 0.339. The “fold change (FC)” value (A549 [9]) was 0.353, the “fold change (FC)” value (A549 [10]) was 0.356 and the “fold change (FC)” value (A549 [11]) was 11. For the same molecule, the “fold change (FC)” value (A549 [12]) was 9.4, the “fold change (FC)” value (A549 [13]) was 8.1 and the “fold change (FC)” value (A549 [14]) was 7. The “fold change (FC)” value (A549 [15]) was 6, the “fold change (FC)” value (A549 [16]) was 5.5 and the Activity (Mus musculus) was “Non-toxic”.
For `CC(=O)Nc1cn(C)c(C(=O)Nc2cn(C)c(C(=O)Nc3cc(C(=O)NCCC(=O)Nc4cc(C(=O)NCCCC(=O)Nc5cn(C)c(C(=O)NCCC(=O)Nc6cn(C)c(C(=O)Nc7ccc8[nH]c(C(=O)N9CC(CCl)c%10c9cc(O)c9ccccc%109)cc8c7)n6)n5)n(C)c4)n(C)c3)n2)n1` (racemic), the “fold change (FC)” value (A549 [17]) was 0.103, the “fold change (FC)” value (A549 [18]) was 0.189 and the “fold change (FC)” value (A549 [19]) was 0.276. For the same molecule, the “fold change (FC)” value (A549 [20]) was 0.3, the “fold change (FC)” value (A549 [21]) was 0.307 and the “fold change (FC)” value (A549 [22]) was 0.309. The “fold change (FC)” value (A549 [23]) was 0.313, the “fold change (FC)” value (A549 [24]) was 0.324 and the “fold change (FC)” value (A549 [25]) was 0.329. For the same molecule, the “fold change (FC)” value (A549 [26]) was 8.9, the “fold change (FC)” value (A549 [27]) was 8.5 and the “fold change (FC)” value (A549 [28]) was 8.2. The “fold change (FC)” value (A549 [29]) was 6.1, the “fold change (FC)” value (A549 [30]) was 5.9 and the “fold change (FC)” value (A549 [31]) was 5.6.
